Measured values: ChEMBL document CHEMBL1124186, “Synthesis and evaluation of tylosin-related macrolides modified at the aldehyde function: a new series of orally effective antibiotics” (1988)
≈ marks a conversion by molar mass, not a printed value.

Key:
Streptococcus pneumoniae [1] = experiment: In vitro antimicrobial activity against aerobic bacteria Streptococcus pneumoniae B1-438; assay type: functional, streptococcus pneum
Streptococcus pyogenes [2] = experiment: In vivo effective dose against experimental infections in rodent caused by Streptococcus pyogenes C203 when administered orally; assay type: functional; details: po
Mus musculus [3] = experiment: Peripheral plasma levels in mice after oral administration of 50 mg/kg dose for 4 hr; assay type: functional, organism-based; set-up: dose 50 mg/kg
Summary of the method: (§1)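 Mice were given the compound orally and sampled for peripheral plasma at each time point. Plasma was assayed microbiologically against Micrococcus luteus seeded in Antibiotic Medium 1. Inhibition zone sizes were read, and concentrations were calculated from each compound's own standard curve. Each value is the mean of five mice per time point.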

Mus musculus [4] = experiment: Peripheral plasma levels in mice after oral administration of 100 mg/kg dose for 1 hr; assay type: functional, organism-based; set-up: dose 100 mg/kg; summary of the method: as §1
Staphylococcus aureus [5] = experiment: In vitro antimicrobial activity against aerobic bacteria Staphylococcus aureus X400; assay type: functional
Staphylococcus aureus [6] = experiment: In vivo effective dose against experimental infections in mice Staphylococcus aureus X1 when administered orally; assay type: functional; details: po
[7] = tested on: Staphylococcus epidermidis; experiment: In vitro antimicrobial activity against aerobic bacteria Streptococcus epi 222; assay type: functional
[8] = tested on: Haemophilus parainfluenzae; experiment: In vitro antimicrobial activity against aerobic bacteria Haemophilus parainfluenzae 9796; assay type: functional
Clostridium septicum = experiment: In vitro antimicrobial activity against anaerobic bacteria clostridium septicum 1128; assay type: functional
Streptococcus pneumoniae [9] = experiment: In vitro antimicrobial activity against Streptococcus pneumoniae; assay type: functional
Bacteroides fragilis [10] = experiment: In vitro antimicrobial activity against anaerobic bacteria bacteroides fragilis 1936B,; assay type: functional
Streptococcus [11] = experiment: In vitro antimicrobial activity against aerobic bacteria Streptococcus D 9960; assay type: functional
Streptococcus pyogenes [12] = experiment: In vivo effective dose against experimental infections in rodent caused by Streptococcus pyogenes C203 when administered sc; assay type: functional
Streptococcus [13] = experiment: In vitro antimicrobial activity against aerobic bacteria Streptococcus B 14; assay type: functional
Collinsella aerofaciens = experiment: In vitro antimicrobial activity against anaerobic bacteria eubacterium aerofaciens 1235; assay type: functional
Mus musculus [14] = experiment: Peripheral plasma levels in mice after oral administration of 50 mg/kg dose for 0.5 hr; assay type: functional, organism-based; set-up: dose 50 mg/kg; summary of the method: as §1
[15] = In vitro antimicrobial activity against anaerobic bacteria peptostreptococcus intermedius 1264; assay type: functional
[16] = tested on: Staphylococcus epidermidis; experiment: In vitro antimicrobial activity against Staphylococcus epidermidis EPI1; assay type: functional
Mus musculus [17] = experiment: Peripheral plasma levels in mice after oral administration of 100 mg/kg dose for 2 hr; assay type: functional, organism-based; set-up: dose 100 mg/kg; summary of the method: as §1
Rattus norvegicus [18] = experiment: Peripheral plasma levels in rats after oral administration of 100 mg/kg dose for 4 hr; assay type: functional, organism-based; set-up: dose 100 mg/kg
Summary of the method: (§2)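 Rats received 100 mg/kg orally and were sampled for peripheral plasma. Concentrations were measured by Micrococcus luteus agar-diffusion microbiological assay in Antibiotic Medium 1, with zone sizes converted using the standard curve for the appropriate compound. Each value is the average of three rats per time point.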

[19] = tested on: Prevotella melaninogenica; experiment: In vitro antimicrobial activity against anaerobic bacteria bacteroides melaninogenicus 2736; assay type: functional
Fusobacterium = experiment: In vitro antimicrobial activity against anaerobic bacteria fusobacterium symbiosum 1470; assay type: functional
[20] = tested on: Fusobacterium necrophorum; experiment: In vitro antimicrobial activity against anaerobic bacteria usobacterium necrophorum 6054A; assay type: functional
Streptococcus pneumoniae [21] = experiment: In vivo effective dose against experimental infections in mice Strep. pneumoniae park when administered orally; assay type: functional; details: po
Staphylococcus aureus [22] = experiment: In vitro antimicrobial activity against aerobic bacteria Staphylococcus aureus 513E; assay type: functional
[23] = tested on: Prevotella melaninogenica; experiment: In vitro antimicrobial activity against anaerobic bacteria bacteroides melaninogenicus 1856,; assay type: functional
Cutibacterium acnes = experiment: In vitro antimicrobial activity against anaerobic bacteria propionibacterium acnes 79; assay type: functional
Mus musculus [24] = experiment: Peripheral plasma levels in mice after oral administration of 50 mg/kg dose for 0.25 hr; assay type: functional, organism-based; set-up: dose 50 mg/kg; summary of the method: as §1
Streptococcus pneumoniae [25] = experiment: In vivo effective dose against experimental infections in mice Strep. pneumoniae park when administered sc; assay type: functional
Rattus norvegicus [26] = experiment: Peripheral plasma levels in rats after oral administration of 100 mg/kg dose for 1 hr; assay type: functional, organism-based; set-up: dose 100 mg/kg; summary of the method: as §2
Streptococcus pyogenes [27] = experiment: In vitro antimicrobial activity against Streptococcus pyogenes C203; assay type: functional
Rattus norvegicus [28] = experiment: Peripheral plasma levels in rats after oral administration of 100 mg/kg dose for 0.25 hr; assay type: functional, organism-based; set-up: dose 100 mg/kg; summary of the method: as §2
Mus musculus [29] = experiment: Peripheral plasma levels in mice after oral administration of 100 mg/kg dose for 4 hr; assay type: functional, organism-based; set-up: dose 100 mg/kg; summary of the method: as §1
Phocaeicola vulgatus = experiment: In vitro antimicrobial activity against anaerobic bacteria bacteroides vulgatus 1211; assay type: functional
[30] = tested on: Peptostreptococcus anaerobius; experiment: In vitro antimicrobial activity against anaerobic bacteria eubacterium peptostreptococcus anaerobius 1428,; assay type: functional
[31] = tested on: Bacteroides thetaiotaomicron; experiment: In vitro antimicrobial activity against anaerobic bacteria bacteroides thetaiotaomicron 1438; assay type: functional
Staphylococcus aureus [32] = experiment: In vivo effective dose against experimental infections in mice Staphylococcus aureus X1 when administered sc; assay type: functional
Rattus norvegicus [33] = experiment: Peripheral plasma levels in rats after oral administration of 100 mg/kg dose for 2 hr; assay type: functional, organism-based; set-up: dose 100 mg/kg; summary of the method: as §2
Mus musculus [34] = experiment: Peripheral plasma levels in mice after oral administration of 50 mg/kg dose for 1 hr; assay type: functional, organism-based; set-up: dose 50 mg/kg; summary of the method: as §1
[35] = tested on: Peptoniphilus asaccharolyticus; experiment: In vitro antimicrobial activity against anaerobic bacteria peptococcus asaccharolyticus 1302; assay type: functional
Bacteroides fragilis [36] = experiment: In vitro antimicrobial activity against anaerobic bacteria bacteroides fragilis 1877; assay type: functional
Haemophilus influenzae [37] = experiment: In vitro antimicrobial activity against aerobic bacteria Haemophilus influenzae 76; assay type: functional
Staphylococcus aureus [38] = experiment: In vitro antimicrobial activity against Staphylococcus aureus X1; assay type: functional
Streptococcus [39] = experiment: In vitro antimicrobial activity against aerobic bacteria Streptococcus D 8043; assay type: functional
[40] = tested on: Staphylococcus epidermidis; experiment: In vitro antimicrobial activity against aerobic bacteria Streptococcus epi 270; assay type: functional
Clostridioides difficile = experiment: In vitro antimicrobial activity against anaerobic bacteria Clostridium difficile 2994; assay type: functional
Anaerococcus prevotii = experiment: In vitro antimicrobial activity against anaerobic bacteria peptococcus prevoti 1281; assay type: functional
Mus musculus [41] = experiment: Peripheral plasma levels in mice after oral administration of 50 mg/kg dose for 2 hr; assay type: functional, organism-based; set-up: dose 50 mg/kg; summary of the method: as §1
Staphylococcus aureus [42] = experiment: In vitro antimicrobial activity against aerobic bacteria Staphylococcus aureus V41; assay type: functional
Haemophilus influenzae [43] = experiment: In vitro antimicrobial activity against aerobic bacteria Haemophilus influenzae 465; assay type: functional
Mus musculus [44] = experiment: Peripheral plasma levels in mice after oral administration of 100 mg/kg dose for 0.25 hr; assay type: functional, organism-based; set-up: dose 100 mg/kg; summary of the method: as §1
Staphylococcus aureus [45] = experiment: In vitro antimicrobial activity against aerobic bacteria Staphylococcus aureus V135; assay type: functional
Streptococcus [46] = experiment: In vitro antimicrobial activity against aerobic bacteria Streptococcus D 2041; assay type: functional
Bacteroides fragilis [47] = experiment: In vitro antimicrobial activity against anaerobic bacteria bacteroides fragilis 111; assay type: functional
Mus musculus [48] = experiment: Peripheral plasma levels in mice after oral administration of 100 mg/kg dose for 0.5 hr; assay type: functional, organism-based; set-up: dose 100 mg/kg; summary of the method: as §1
Streptococcus [49] = experiment: In vitro antimicrobial activity against aerobic bacteria Streptococcus B 5; assay type: functional
Rattus norvegicus [50] = experiment: Peripheral plasma levels in rats after oral administration of 100 mg/kg dose for 0.5 hr; assay type: functional, organism-based; set-up: dose 100 mg/kg; summary of the method: as §2
Haemophilus influenzae [51] = experiment: In vitro antimicrobial activity against aerobic bacteria Haemophilus influenzae MX366,; assay type: functional
Haemophilus influenzae [52] = experiment: In vitro antimicrobial activity against Haemophilus influenzae.; assay type: functional
Eikenella corrodens = experiment: In vitro antimicrobial activity against anaerobic bacteria bacteroides corrodens 1874; assay type: functional
Clostridium perfringens = experiment: In vitro antimicrobial activity against anaerobic bacteria clostridium perfringens 81,; assay type: functional
Chlamydia trachomatis = experiment: In vitro antimicrobial activity against chlamydia trachomatis.; assay type: functional
Staphylococcus aureus [53] = experiment: In vitro antimicrobial activity against aerobic bacteria Staphylococcus aureus V140,; assay type: functional
Enterococcus faecium = experiment: In vitro antimicrobial activity against Streptococcus faecium X66; assay type: functional, streptococcus fae-cium

Compound `CC[C@H]1OC(=O)C[C@@H](O)[C@H](C)[C@@H](O[C@@H]2O[C@H](C)[C@@H](O)[C@H](N(C)C)[C@H]2O)[C@@H](CCCl)C[C@@H](C)C(=O)/C=C/C(C)=C/[C@@H]1CO[C@@H]1O[C@H](C)[C@@H](O)[C@@H](OC)[C@H]1OC` has an MIC (Streptococcus pneumoniae [1]) greater than 128 µg/mL, an ED50 (Streptococcus pyogenes [2]) of 5 mg/kg and a Concentration (Mus musculus [3]) of less than 0.1 µg/mL. For the same compound, the Concentration (Mus musculus [4]) was 2.8 µg/mL, the MIC (Staphylococcus aureus [5]) was 0.12 µg/mL (≈ 0.151 µM) and the ED50 (Staphylococcus aureus [6]) was 9 mg/kg. For the same compound, the MIC [7] was 0.6 µg/mL (≈ 0.757 µM), the MIC [8] was 32 µg/mL (≈ 40.4 µM) and the MIC (Clostridium septicum) was less than 0.5 µg/mL. It also gave an MIC (Streptococcus pneumoniae [9]) of 1 µg/mL (≈ 1.26 µM), an MIC (Bacteroides fragilis [10]) of 2 µg/mL (≈ 2.52 µM) and an MIC (Streptococcus [11]) of 8 µg/mL (≈ 10.1 µM). For the same compound, the ED50 (Streptococcus pyogenes [12]) was 0.7 mg/kg, the MIC (Streptococcus [13]) was 64 µg/mL (≈ 80.8 µM) and the MIC (Collinsella aerofaciens) was 4 µg/mL (≈ 5.05 µM). It also gave a Concentration (Mus musculus [14]) of 0.4 µg/mL, an MIC [15] of 2 µg/mL (≈ 2.52 µM) and an MIC [16] of 0.12 µg/mL (≈ 0.151 µM). It also gave a Concentration (Mus musculus [17]) of 1.5 µg/mL, a Concentration (Rattus norvegicus [18]) of 7.7 µg/mL and an MIC [19] of 2 µg/mL (≈ 2.52 µM). For the same compound, the MIC (Fusobacterium) was 2 µg/mL (≈ 2.52 µM), the MIC [20] was 8 µg/mL (≈ 10.1 µM) and the ED50 (Streptococcus pneumoniae [21]) was greater than 50 mg/kg. The MIC (Staphylococcus aureus [22]) was 0.12 µg/mL (≈ 0.151 µM), the MIC [23] was 1 µg/mL (≈ 1.26 µM) and the MIC (Cutibacterium acnes) was 16 µg/mL (≈ 20.2 µM). The Concentration (Mus musculus [24]) was 0.3 µg/mL, the ED50 (Streptococcus pneumoniae [25]) was greater than 20 mg/kg and the Concentration (Rattus norvegicus [26]) was 9.4 µg/mL. The MIC (Streptococcus pyogenes [27]) was 0.25 µg/mL (≈ 0.315 µM), the Concentration (Rattus norvegicus [28]) was 5.4 µg/mL and the Concentration (Mus musculus [29]) was 0.3 µg/mL. The MIC (Phocaeicola vulgatus) was 1 µg/mL (≈ 1.26 µM), the MIC [30] was less than 0.5 µg/mL and the MIC [31] was 2 µg/mL (≈ 2.52 µM). It also gave an ED50 (Staphylococcus aureus [32]) of 1.8 mg/kg, a Concentration (Rattus norvegicus [33]) of 12.7 µg/mL and a Concentration (Mus musculus [34]) of 0.3 µg/mL. It also gave an MIC [35] of 2 µg/mL (≈ 2.52 µM), an MIC (Bacteroides fragilis [36]) of 2 µg/mL (≈ 2.52 µM) and an MIC (Haemophilus influenzae [37]) of 16 µg/mL (≈ 20.2 µM). For the same compound, the MIC (Staphylococcus aureus [38]) was 0.25 µg/mL (≈ 0.315 µM), the MIC (Streptococcus [39]) was 4 µg/mL (≈ 5.05 µM) and the MIC [40] was greater than 128 µg/mL. The MIC (Clostridioides difficile) was less than 0.5 µg/mL, the MIC (Anaerococcus prevotii) was 1 µg/mL (≈ 1.26 µM) and the Concentration (Mus musculus [41]) was 0.4 µg/mL. It also gave an MIC (Staphylococcus aureus [42]) of 0.12 µg/mL (≈ 0.151 µM), an MIC (Haemophilus influenzae [43]) of 16 µg/mL (≈ 20.2 µM) and a Concentration (Mus musculus [44]) of 8.4 µg/mL. For the same compound, the MIC (Staphylococcus aureus [45]) was 0.25 µg/mL (≈ 0.315 µM), the MIC (Streptococcus [46]) was 16 µg/mL (≈ 20.2 µM) and the MIC (Bacteroides fragilis [47]) was 2 µg/mL (≈ 2.52 µM). For the same compound, the Concentration (Mus musculus [48]) was 6.4 µg/mL, the MIC (Streptococcus [49]) was greater than 128 µg/mL and the Concentration (Rattus norvegicus [50]) was 8.8 µg/mL. It also gave an MIC (Haemophilus influenzae [51]) of 16 µg/mL (≈ 20.2 µM), an MIC (Haemophilus influenzae [52]) of 16 µg/mL (≈ 20.2 µM) and an MIC (Eikenella corrodens) of 2 µg/mL (≈ 2.52 µM). The MIC (Clostridium perfringens) was less than 0.5 µg/mL, the MIC (Chlamydia trachomatis) was 0.25 µg/mL (≈ 0.315 µM) and the MIC (Staphylococcus aureus [53]) was 0.25 µg/mL (≈ 0.315 µM). The MIC (Enterococcus faecium) was 8 µg/mL (≈ 10.1 µM).
